# Experimental data reported in ChEMBL document CHEMBL1141070, “Synthesis and biological activity of flurbiprofen analogues as selective inhibitors of beta-amyloid(1)(-)(42) secretion” (J Med Chem, 2005).
# Columns and labels:
# [1] = target: T1, Amyloid-beta precursor protein (Homo sapiens, UniProt P05067); settings: at 100 µM
# Target sequence in this assay (P05067 whole entry): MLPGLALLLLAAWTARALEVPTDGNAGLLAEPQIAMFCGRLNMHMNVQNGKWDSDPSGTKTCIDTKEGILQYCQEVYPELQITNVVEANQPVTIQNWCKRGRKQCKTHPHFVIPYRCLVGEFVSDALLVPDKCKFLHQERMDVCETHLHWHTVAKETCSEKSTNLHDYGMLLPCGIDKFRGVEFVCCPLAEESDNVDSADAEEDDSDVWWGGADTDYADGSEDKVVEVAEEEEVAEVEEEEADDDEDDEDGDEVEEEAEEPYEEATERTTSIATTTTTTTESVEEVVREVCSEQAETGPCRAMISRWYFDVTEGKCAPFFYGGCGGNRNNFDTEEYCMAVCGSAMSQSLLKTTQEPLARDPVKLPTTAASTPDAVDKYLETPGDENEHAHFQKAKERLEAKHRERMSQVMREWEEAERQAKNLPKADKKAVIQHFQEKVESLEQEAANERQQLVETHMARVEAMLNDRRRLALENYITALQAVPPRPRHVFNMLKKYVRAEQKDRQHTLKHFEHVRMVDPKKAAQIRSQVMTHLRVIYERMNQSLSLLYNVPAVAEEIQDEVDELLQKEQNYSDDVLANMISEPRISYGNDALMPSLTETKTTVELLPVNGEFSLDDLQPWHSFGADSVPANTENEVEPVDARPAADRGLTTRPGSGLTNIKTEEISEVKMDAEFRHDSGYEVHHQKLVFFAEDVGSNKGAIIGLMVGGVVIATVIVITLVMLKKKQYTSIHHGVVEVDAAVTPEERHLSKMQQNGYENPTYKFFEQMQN
# [2] = In vivo steady state metabolic clearance of the compound; settings: rat
# Cytochrome P450 2C9 = Cytochrome P450 2C9 (Homo sapiens, UniProt P11712); assay: Interaction with human cytochrome P450 isoform 2C9 expressed in baculovirus-insect cells; assay type: ADME
# In short: (§1)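 Microsomes from baculovirus-insect cells expressing human CYP1A2, 2C9, 2C19, 2D6 or 3A4. Compound serially diluted with an NADPH-regenerating mix (16.3 μM NADP+, 0.83 mM glucose-6-phosphate, 0.83 mM MgCl2, 0.4 U/mL G6PDH). Pre-warmed 10 min at 37 °C, then isoform-specific substrate added in 0.35 M potassium phosphate pH 7.4. Fluorometric read-out; IC50 by nonlinear regression.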
# [3] = Concentration ratio in cerebrospinal fluid and plasma; settings: rat
# [4] = Intestinal drug absorption was estimated in vitro using human colon adenocarcinoma (Caco-2) cell monolayers; assay type: ADME
# In short: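 Caco-2 monolayers on polycarbonate Transwell inserts, 2 h at 37 °C. Apical and basolateral solutions analysed by LC-MS/MS (SRM). Papp = Cb·Vb/(C0·A·t).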
# [5] = target: T2, Prostaglandin G/H synthase 1 (Rattus norvegicus) (UniProt Q63921); assay: Percent inhibition against cyclooxygenase-1 at 100 uM in rat blood
# T2 sequence (whole entry): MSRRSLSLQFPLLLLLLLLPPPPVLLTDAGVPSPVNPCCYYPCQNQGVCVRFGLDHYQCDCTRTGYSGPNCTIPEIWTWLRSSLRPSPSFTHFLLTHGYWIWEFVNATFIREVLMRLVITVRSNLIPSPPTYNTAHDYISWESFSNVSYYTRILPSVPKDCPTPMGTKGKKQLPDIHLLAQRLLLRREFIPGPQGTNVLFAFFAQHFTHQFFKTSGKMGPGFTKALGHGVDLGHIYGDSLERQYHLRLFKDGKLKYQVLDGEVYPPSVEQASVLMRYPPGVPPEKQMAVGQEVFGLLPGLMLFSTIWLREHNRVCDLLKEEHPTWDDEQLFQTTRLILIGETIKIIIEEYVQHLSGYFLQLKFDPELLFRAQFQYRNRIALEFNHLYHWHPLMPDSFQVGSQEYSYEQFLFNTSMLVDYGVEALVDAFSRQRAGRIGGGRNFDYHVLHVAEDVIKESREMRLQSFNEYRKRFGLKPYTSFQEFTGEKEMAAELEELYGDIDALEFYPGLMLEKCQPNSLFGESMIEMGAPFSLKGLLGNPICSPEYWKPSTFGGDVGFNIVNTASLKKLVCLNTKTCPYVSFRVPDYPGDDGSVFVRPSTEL
# In short: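 Fresh rat whole blood preincubated 1 h at 37 °C with compound (100 μM) or DMSO (0.3% final). Stimulated 30 min with A23187 calcium ionophore; plasma thromboxane B2 measured by radioimmunoassay.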
# [6] = target: T1, Amyloid-beta precursor protein; assay: Inhibitory concentration against beta-amyloid-42 (Abeta42) secretion was evaluated in human neuroglioma cells (H4-APP695NL); assay type: functional, cell-based
# In short: (§2)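 H4-APP695NL human neuroglioma cells (APP695 Swedish K595N/M596L) seeded at 2 × 10^5/well and grown 24 h to confluence. Increasing compound concentrations added overnight; DMSO 1% as vehicle. Supernatant Aβ42 or Aβ40 measured by electrochemiluminescence immunoassay: biotinylated 4G8 plus C-terminus-specific rabbit antibodies, captured on streptavidin beads.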
# Target sequence in this assay (P05067 18-770 limits assumed): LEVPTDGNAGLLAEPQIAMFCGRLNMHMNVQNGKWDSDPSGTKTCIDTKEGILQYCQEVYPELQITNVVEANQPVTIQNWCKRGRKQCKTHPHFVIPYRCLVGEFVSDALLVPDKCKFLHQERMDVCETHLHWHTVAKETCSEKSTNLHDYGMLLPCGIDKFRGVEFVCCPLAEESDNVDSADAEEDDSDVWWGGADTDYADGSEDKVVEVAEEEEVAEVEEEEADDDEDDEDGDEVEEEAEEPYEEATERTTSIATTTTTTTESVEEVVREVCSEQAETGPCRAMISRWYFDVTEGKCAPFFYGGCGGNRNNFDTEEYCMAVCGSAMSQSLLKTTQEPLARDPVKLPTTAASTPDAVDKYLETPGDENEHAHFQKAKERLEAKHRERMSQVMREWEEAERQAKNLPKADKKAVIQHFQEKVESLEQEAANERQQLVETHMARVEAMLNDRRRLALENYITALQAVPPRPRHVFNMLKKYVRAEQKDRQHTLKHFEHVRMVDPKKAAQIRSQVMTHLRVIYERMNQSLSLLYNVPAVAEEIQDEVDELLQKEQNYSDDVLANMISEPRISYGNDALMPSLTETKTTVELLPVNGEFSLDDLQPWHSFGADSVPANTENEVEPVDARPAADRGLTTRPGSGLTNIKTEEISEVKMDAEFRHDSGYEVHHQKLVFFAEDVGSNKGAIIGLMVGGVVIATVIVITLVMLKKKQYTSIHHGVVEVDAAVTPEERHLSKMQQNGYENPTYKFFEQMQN
# Cytochrome P450 2C19 = Cytochrome P450 2C19 (Homo sapiens, UniProt P33261); assay: Interaction with human cytochrome P450 isoform 2C19 expressed in baculovirus-insect cells; assay type: ADME
# In short: as §1
# Cytochrome P450 3A4 = Cytochrome P450 3A4 (Homo sapiens, UniProt P08684); assay: Interaction with human cytochrome P450 isoform 3A4 expressed in baculovirus-insect cells; assay type: ADME
# In short: (§3)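 Supersome microsomes from baculovirus-insect cells expressing human CYP1A2, 2C9, 2C19, 2D6 or 3A4 were used with isoform-specific fluorogenic substrates. Compounds were serially diluted with an NADP⁺/glucose-6-phosphate regenerating system in 0.35 M potassium phosphate, pH 7.4. Plates were prewarmed 10 min at 37 °C, reactions stopped with acetonitrile/Tris, and fluorescence read. IC50 was obtained by nonlinear regression.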
# Cytochrome P450 2D6 = Cytochrome P450 2D6 (Homo sapiens, UniProt P10635); assay: Interaction with human cytochrome P450 isoform 2D6 expressed in baculovirus-insect cells; assay type: ADME
# In short: as §3
# [7] = target: T1, Amyloid-beta precursor protein; assay: (§4) Concentration required to inhibit A beta 40 peptide 100 uM
# In short: as §2
# Target sequence in this assay (P05067 whole entry): as the sequence (P05067 whole entry) above
# CYP2D6 = CYP2D6 (Homo sapiens, UniProt P10635); assay: Interaction with human cytochrome P450 isoform 2D6 expressed in baculovirus-insect cells at 100 uM; assay type: ADME
# In short: as §1
# CYP1A2 = target: T3, CYP1A2 (Homo sapiens, UniProt P05177); assay: Interaction with human cytochrome P450 isoform 1A2 expressed in baculovirus-insect cells at 100 uM; assay type: ADME
# T3 sequence (P05177 whole entry): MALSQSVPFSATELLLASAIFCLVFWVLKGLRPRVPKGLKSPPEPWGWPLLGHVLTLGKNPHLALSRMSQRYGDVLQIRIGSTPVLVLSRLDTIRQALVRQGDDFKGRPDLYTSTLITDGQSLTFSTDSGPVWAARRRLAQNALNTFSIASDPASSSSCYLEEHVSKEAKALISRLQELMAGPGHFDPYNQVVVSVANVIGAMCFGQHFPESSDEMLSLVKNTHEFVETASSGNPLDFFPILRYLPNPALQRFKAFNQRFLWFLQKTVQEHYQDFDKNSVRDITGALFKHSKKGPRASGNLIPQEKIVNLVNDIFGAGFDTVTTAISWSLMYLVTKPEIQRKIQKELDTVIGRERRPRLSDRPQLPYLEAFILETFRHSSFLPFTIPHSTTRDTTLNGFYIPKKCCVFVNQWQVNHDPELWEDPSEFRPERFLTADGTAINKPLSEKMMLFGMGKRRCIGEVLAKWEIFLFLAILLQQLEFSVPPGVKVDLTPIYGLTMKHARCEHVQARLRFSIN
# In short: as §1
# CYP2C9 = CYP2C9 (Homo sapiens, UniProt P11712); assay: Interaction with human cytochrome P450 isoform 2C9 expressed in baculovirus-insect cells at 100 uM; assay type: ADME
# In short: as §1
# CYP2C19 = CYP2C19 (Homo sapiens, UniProt P33261); assay: Interaction with human cytochrome P450 isoform 2C19 expressed in baculovirus-insect cells at 100 uM; assay type: ADME
# In short: as §1
# CYP3A4 = CYP3A4 (Homo sapiens, UniProt P08684); assay: Interaction with human cytochrome P450 isoform 3A4 expressed in baculovirus-insect cells at 100 uM; assay type: ADME
# In short: as §1
# [8] = target: T1, Amyloid-beta precursor protein; assay: Concentration required to inhibit A beta 40 peptide 100 um
# Target sequence in this assay (P05067 whole entry): as the sequence (P05067 whole entry) above
# [9] = target: T1, Amyloid-beta precursor protein; assay: as §4; remark: listed apart in the source
# Target sequence in this assay (P05067 whole entry): as the sequence (P05067 whole entry) above
# [10] = target: T4, Prostaglandin G/H synthase 1 (Rattus norvegicus, UniProt Q63921); assay: Concentration required to inhibit cyclooxygenase-1 in rat blood
# T4 sequence (Q63921 whole entry): T2 sequence (whole entry)
# In short: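 Fresh rat whole blood was preincubated 1 h at 37 °C with compound (100 μM or a concentration series; DMSO 0.3% final). It was then stimulated 30 min with the Ca²⁺ ionophore A23187. Thromboxane B2 in the plasma was measured by radioimmunoassay.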
# [11] = Concentration ratio in cerebrospinal fluid and plasma; below lower limit of quantitation; settings: rat
# [12] = target: T1, Amyloid-beta precursor protein; assay: Concentration required to inhibit A beta 40 peptide
# In short: as §2
# Target sequence in this assay (P05067 whole entry): as the sequence (P05067 whole entry) above
# Chain of Cytochrome P450 2C9 (P11712 whole entry, canonical isoform): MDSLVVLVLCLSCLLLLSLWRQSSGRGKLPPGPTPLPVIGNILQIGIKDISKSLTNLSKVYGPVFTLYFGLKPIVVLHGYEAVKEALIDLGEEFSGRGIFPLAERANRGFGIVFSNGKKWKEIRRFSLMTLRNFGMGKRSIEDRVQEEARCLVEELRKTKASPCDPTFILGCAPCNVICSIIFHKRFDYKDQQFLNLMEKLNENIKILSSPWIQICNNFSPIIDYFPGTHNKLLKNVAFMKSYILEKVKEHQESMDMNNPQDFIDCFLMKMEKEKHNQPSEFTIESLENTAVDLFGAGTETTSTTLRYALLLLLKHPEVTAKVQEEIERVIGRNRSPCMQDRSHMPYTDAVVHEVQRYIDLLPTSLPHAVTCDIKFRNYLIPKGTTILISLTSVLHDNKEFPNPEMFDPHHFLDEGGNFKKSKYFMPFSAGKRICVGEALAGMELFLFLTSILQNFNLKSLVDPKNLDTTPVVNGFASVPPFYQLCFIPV
# Chain of Cytochrome P450 3A4 (P08684 whole entry, canonical isoform): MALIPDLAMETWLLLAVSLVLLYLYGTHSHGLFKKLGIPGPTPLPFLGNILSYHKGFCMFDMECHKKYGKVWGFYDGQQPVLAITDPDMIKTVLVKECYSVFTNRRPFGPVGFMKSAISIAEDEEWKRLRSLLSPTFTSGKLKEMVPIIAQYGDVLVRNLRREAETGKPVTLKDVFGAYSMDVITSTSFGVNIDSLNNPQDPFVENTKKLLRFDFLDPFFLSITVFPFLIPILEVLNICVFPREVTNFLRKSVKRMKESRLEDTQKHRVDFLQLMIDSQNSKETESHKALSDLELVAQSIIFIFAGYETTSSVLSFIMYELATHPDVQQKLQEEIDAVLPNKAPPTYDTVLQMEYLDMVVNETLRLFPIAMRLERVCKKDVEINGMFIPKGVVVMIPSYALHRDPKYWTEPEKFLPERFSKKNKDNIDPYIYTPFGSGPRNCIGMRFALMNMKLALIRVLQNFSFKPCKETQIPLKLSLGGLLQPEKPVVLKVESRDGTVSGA
# Chain of Cytochrome P450 2C19 (P33261 whole entry, canonical isoform): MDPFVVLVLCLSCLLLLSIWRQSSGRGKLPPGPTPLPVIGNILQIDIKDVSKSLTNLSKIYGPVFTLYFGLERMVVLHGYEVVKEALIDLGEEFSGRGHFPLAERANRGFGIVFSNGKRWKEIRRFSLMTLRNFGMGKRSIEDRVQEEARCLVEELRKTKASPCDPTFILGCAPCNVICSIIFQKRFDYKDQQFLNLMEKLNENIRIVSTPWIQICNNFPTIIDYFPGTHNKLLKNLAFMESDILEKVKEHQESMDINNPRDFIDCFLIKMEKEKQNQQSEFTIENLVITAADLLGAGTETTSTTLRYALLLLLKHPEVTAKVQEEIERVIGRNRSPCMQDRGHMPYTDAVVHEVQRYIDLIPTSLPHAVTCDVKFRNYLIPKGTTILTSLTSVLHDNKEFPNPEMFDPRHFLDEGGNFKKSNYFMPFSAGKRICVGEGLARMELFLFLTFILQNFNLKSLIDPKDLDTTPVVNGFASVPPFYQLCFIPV
# Chain of CYP2C19 (P33261 whole entry, canonical isoform): as above
# Chain of CYP2C9 (P11712 whole entry, canonical isoform): as the sequence (P11712 whole entry, canonical isoform) above
# Chain of CYP3A4 (P08684 whole entry, canonical isoform): as the sequence (P08684 whole entry, canonical isoform) above
# Chain of Cytochrome P450 2D6 (P10635 whole entry, canonical isoform): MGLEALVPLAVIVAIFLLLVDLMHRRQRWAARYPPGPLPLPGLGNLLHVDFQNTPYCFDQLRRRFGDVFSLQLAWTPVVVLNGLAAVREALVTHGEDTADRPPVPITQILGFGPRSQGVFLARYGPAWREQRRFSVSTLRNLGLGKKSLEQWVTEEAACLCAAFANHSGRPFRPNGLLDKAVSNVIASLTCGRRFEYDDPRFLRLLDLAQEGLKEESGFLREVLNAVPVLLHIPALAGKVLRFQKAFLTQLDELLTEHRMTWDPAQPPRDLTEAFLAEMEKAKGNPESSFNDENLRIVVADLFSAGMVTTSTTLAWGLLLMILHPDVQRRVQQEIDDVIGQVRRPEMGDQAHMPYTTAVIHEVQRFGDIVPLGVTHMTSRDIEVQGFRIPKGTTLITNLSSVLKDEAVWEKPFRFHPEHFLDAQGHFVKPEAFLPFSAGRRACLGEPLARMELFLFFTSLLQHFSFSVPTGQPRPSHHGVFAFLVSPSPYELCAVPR
# Chain of CYP2D6 (P10635 whole entry, canonical isoform): as above
smiles,measurement,setting,value
CC(C(=O)O)c1ccc(-c2ccc(C(F)(F)F)cc2)cc1 (stereo unspecified),inhibition,[1],2%
CC(C(=O)O)c1ccc(-c2ccc(C(F)(F)F)cc2)cc1C(F)(F)F (stereo unspecified),inhibition,[1],57%
O=C(O)C1(c2ccc(-c3csc4ccccc34)c(F)c2)CC1,inhibition,[1],49%
same,Clearance,[2],113.6 mL/h
same,IC50,Cytochrome P450 2C9,19 µM
same,Ratio,[3],2.6%
same,Papp,[4],> 5 ×10⁻⁶ cm/s
same,inhibition,[5],< 1%
same,IC50,[6],96.3 µM
CC(C(=O)O)c1ccc(-c2ccc(-c3ccc(O)cc3)cc2)c(F)c1 (stereo unspecified),IC50,Cytochrome P450 2C19,58 µM
same,inhibition,[1],75%
same,Clearance,[2],85 mL/h
same,IC50,Cytochrome P450 2C9,4.7 µM
same,Ratio,[3],1.1%
same,Papp,[4],> 5 ×10⁻⁶ cm/s
same,inhibition,[5],17%
same,IC50,Cytochrome P450 3A4,74 µM
same,IC50,[6],35 µM
O=C(O)C1(c2ccc(-c3ccc(-c4ccc(O)cc4)cc3)c(F)c2)CC1,IC50,Cytochrome P450 2C19,35 µM
same,inhibition,[1],99%
same,IC50,Cytochrome P450 2C9,89 µM
same,IC50,Cytochrome P450 2D6,21.5 µM
same,Papp,[4],> 5 ×10⁻⁶ cm/s
same,inhibition,[5],< 1%
same,IC50,[7],409 µM
same,IC50,[6],31.6 µM
CC(C(=O)O)c1ccc(-c2ccc(Cl)cc2)c(F)c1 (stereo unspecified),inhibition,[1],55%
CC(C(=O)NS(C)(=O)=O)c1ccc(-c2ccc(C(F)(F)F)cc2)c(F)c1 (stereo unspecified),inhibition at 100 µM,CYP2D6,> 50%
same,inhibition at 100 µM,CYP1A2,> 50%
same,inhibition at 100 µM,CYP2C9,> 50%
same,inhibition,[1],34%
same,Clearance,[2],3.1 mL/h
same,inhibition at 100 µM,CYP2C19,> 50%
same,Ratio,[3],1.7%
same,inhibition at 100 µM,CYP3A4,> 50%
CC(C)(C(=O)O)c1ccc(-c2ccc(C3CCCCC3)cc2)c(F)c1,inhibition,[1],77%
same,inhibition,[8],47%
same,IC50,Cytochrome P450 2C9,28 µM
same,inhibition,[5],12%
same,IC50,Cytochrome P450 3A4,59 µM
CC(C(=O)O)c1ccc(-c2ccc(C(F)(F)F)cc2)c(Cl)c1 (stereo unspecified),inhibition,[9],40%
C[C@H](C(=O)O)c1ccc(-c2ccccc2)c(F)c1 [ESFLURBIPROFEN],IC50,[10],30 nM
CC(C(=O)O)c1ccc(-c2ccccc2Cl)c(F)c1 (stereo unspecified),inhibition,[1],13%
O=C(O)C1(c2ccc(-c3ccc(-c4ccc(O)cc4)c(F)c3)c(F)c2)CC1,Ratio,[11],Below LLOQ
same,IC50,Cytochrome P450 2C19,74 µM
same,inhibition,[1],80%
same,Clearance,[2],109 mL/h
same,Papp,[4],> 5 ×10⁻⁶ cm/s
same,inhibition,[5],< 1%
same,IC50,Cytochrome P450 3A4,58 µM
same,IC50,[12],111 µM
same,IC50,[6],33.6 µM
Cc1ccc(-c2ccc(C(C)C(=O)O)cc2F)cc1 (stereo unspecified),inhibition,[1],44%
CC(C(=O)O)c1ccc(-c2ccsc2)c(F)c1 (stereo unspecified),inhibition,[1],40%
CC(c1ccc(-c2ccc(C(F)(F)F)cc2)c(F)c1)c1noc(O)n1 (stereo unspecified),inhibition at 100 µM,CYP2C9,> 50%
same,inhibition,[1],46%
same,Clearance,[2],5.3 mL/h
same,inhibition at 100 µM,CYP2C19,> 50%
same,Ratio,[3],2.1%
same,inhibition at 100 µM,CYP3A4,> 50%
CC(C(=O)O)c1ccc(-c2ccc(Cl)c(Cl)c2)c(F)c1 (stereo unspecified),inhibition,[1],87%
same,inhibition at 100 µM,CYP2C19,> 50%
same,Papp,[4],> 5 ×10⁻⁶ cm/s
same,inhibition,[5],78%
same,IC50,[6],75 µM
CC(C(=O)O)c1ccc(-c2ccncc2)c(F)c1 (stereo unspecified),inhibition,[1],11%
